Source: ChEMBL document CHEMBL3612017, “Rigidified A3 Adenosine Receptor Agonists: 1-Deazaadenine Modification Maintains High in Vivo Efficacy” (ACS Med Chem Lett, 2015)

What follows are molecules tested against T1, Adenosine receptor A3 (Canis lupus familiaris, UniProt Q28309) (assay: Binding affinity to canine adenosine A3 receptor expressed in HEK293 cell membranes). Details: read-out: Ki; call rule not given here.
T1 sequence (Q28309 whole entry): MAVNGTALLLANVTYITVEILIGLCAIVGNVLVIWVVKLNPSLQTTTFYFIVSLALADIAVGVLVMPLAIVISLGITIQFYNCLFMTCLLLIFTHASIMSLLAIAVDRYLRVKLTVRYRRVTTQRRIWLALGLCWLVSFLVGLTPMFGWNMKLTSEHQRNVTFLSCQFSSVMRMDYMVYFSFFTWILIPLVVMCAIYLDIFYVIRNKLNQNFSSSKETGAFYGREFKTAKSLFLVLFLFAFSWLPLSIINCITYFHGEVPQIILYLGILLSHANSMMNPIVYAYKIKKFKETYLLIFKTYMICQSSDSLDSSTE
Procedure, shortened: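 Radioligand binding used membranes of HEK293 cells expressing the mouse or the canine A3 receptor. Affinities were given as Ki in nM, mean ± SEM, n = 3.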

Row | Structure (SMILES) | Ki
1 | CCCNc1nc(C#Cc2ccc(Cl)s2)nc2c1ncn2[C@H]1[C@H](O)[C@H](O)[C@]2(C(=O)NC)C[C@H]12 | 5.8 nM
2 | CNC(=O)[C@@]12C[C@@H]1[C@@H](n1cnc3c(NC)cc(C#Cc4ccc(Cl)s4)nc31)[C@H](O)[C@@H]2O | 75 nM

These molecules were tested against Adenosine receptor A2a (Homo sapiens) (UniProt P29274) (assay: Displacement of [3H]2-[p-(2-carboxyethyl)phenyl-ethylamino]-5'-Nethylcarboxamidoadenosine from human adenosine A2A receptor expressed in HEK293 cell membranes at 10 uM). Details: not given.
Sequence of Adenosine receptor A2a (Homo sapiens) (P29274 whole entry): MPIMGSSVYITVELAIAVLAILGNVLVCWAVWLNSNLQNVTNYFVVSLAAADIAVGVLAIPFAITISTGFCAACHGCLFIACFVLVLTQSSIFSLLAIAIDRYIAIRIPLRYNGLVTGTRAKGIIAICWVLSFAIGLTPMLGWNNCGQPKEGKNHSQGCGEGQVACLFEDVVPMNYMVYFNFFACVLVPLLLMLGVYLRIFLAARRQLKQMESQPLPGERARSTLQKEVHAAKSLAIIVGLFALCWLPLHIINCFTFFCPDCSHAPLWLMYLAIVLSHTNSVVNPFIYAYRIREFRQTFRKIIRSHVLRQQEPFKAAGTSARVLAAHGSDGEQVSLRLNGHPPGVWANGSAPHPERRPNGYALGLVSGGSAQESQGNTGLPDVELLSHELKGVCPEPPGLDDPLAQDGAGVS
Procedure, shortened: (§1)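 Radioligand binding at the human receptor subtypes. Nonspecific binding was defined with adenosine 5′-N-ethyluronamide (10 μM). Ki values came from displacement curves, mean ± SEM, n = 3 unless noted. Single-point data were expressed as % inhibition of binding at 10 μM.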

Row | Structure (SMILES) | inhibition
3 | CNC(=O)[C@@]12C[C@@H]1[C@@H](n1cnc3c(NC(C)C)nc(C#Cc4ccc(Cl)s4)nc31)[C@H](O)[C@@H]2O | 17%
4 | CNC(=O)[C@@]12C[C@@H]1[C@@H](n1cnc3c(NC4CC4)cc(C#Cc4ccc(Cl)s4)nc31)[C@H](O)[C@@H]2O | 11%
5 | CCCNc1nc(C#Cc2ccc(Cl)s2)nc2c1ncn2[C@H]1[C@H](O)[C@H](O)[C@]2(C(=O)NC)C[C@H]12 | 34%
6 | CNC(=O)[C@@]12C[C@@H]1[C@@H](n1cnc3c(NC)cc(C#Cc4ccc(Cl)s4)nc31)[C@H](O)[C@@H]2O | 8%

The molecules below were run on Mus musculus (assay: Analgesic activity in mouse chronic constriction injury model of neuropathic pain assessed as protection of ipsilateral hind paw mechanoallodynia of sciatic nerve at 0.3 to 30 umol/kg administered through oral gavage at point of peak pain on day 7 measured at 3 hrs). Details: not given.
Format: functional
Procedure, shortened: (§2)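 Mice had sciatic nerve chronic constriction injury. Compound was given by oral gavage on day 7, at peak pain. Mechanoallodynia was scored on the ipsilateral and contralateral hind paws at the 1 h and 3 h time points, as % protection. n = 4 per group, some n = 3.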

Row | Structure (SMILES) | Activity
7 | CNC(=O)[C@@]12C[C@@H]1[C@@H](n1cnc3c(NC(C)C)nc(C#Cc4ccc(Cl)s4)nc31)[C@H](O)[C@@H]2O | 39%
8 | CCCNc1nc(C#Cc2ccc(Cl)s2)nc2c1ncn2[C@H]1[C@H](O)[C@H](O)[C@]2(C(=O)NC)C[C@H]12 | 93%
9 | CNC(=O)[C@@]12C[C@@H]1[C@@H](n1cnc3c(NC)cc(C#Cc4ccc(Cl)s4)nc31)[C@H](O)[C@@H]2O | 80%

What follows are molecules tested on Mus musculus (assay: Analgesic activity in mouse chronic constriction injury model of neuropathic pain assessed as protection of ipsilateral hind paw mechanoallodynia of sciatic nerve at 0.3 to 30 umol/kg administered through oral gavage at point of peak pain on day 7 relative to control measured at 1 hr). Details: not given.
Format: functional
Procedure, shortened: as §2

Row | Structure (SMILES) | Emax
10 | CNC(=O)[C@@]12C[C@@H]1[C@@H](n1cnc3c(NC(C)C)nc(C#Cc4ccc(Cl)s4)nc31)[C@H](O)[C@@H]2O | 88%
11 | CCCNc1nc(C#Cc2ccc(Cl)s2)nc2c1ncn2[C@H]1[C@H](O)[C@H](O)[C@]2(C(=O)NC)C[C@H]12 | 95%
12 | CNC(=O)[C@@]12C[C@@H]1[C@@H](n1cnc3c(NC)cc(C#Cc4ccc(Cl)s4)nc31)[C@H](O)[C@@H]2O | 91%

These molecules were tested against T2, Adenosine receptor A2b (Homo sapiens) (UniProt P29275) (assay: Displacement of [3H]MRS1754 from human adenosine A2B receptor expressed in HEK293 cell membranes at 10 uM). Details: not given.
T2 sequence (whole entry): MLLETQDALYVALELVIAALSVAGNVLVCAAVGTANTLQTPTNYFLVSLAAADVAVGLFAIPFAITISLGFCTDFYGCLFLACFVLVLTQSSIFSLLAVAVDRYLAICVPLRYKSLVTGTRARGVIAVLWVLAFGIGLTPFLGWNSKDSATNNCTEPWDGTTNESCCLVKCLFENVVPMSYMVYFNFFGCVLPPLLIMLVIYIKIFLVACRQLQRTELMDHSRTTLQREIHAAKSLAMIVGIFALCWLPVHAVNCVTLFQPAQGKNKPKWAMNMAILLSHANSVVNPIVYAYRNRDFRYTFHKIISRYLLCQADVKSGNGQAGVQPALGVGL

Row | Structure (SMILES) | inhibition
13 | CCCNc1nc(C#Cc2ccc(Cl)s2)nc2c1ncn2[C@H]1[C@H](O)[C@H](O)[C@]2(C(=O)NC)C[C@H]12 | 34%

These molecules were tested against T3, Adenosine receptor A3 (Homo sapiens, UniProt P0DMS8) (assay: Displacement of [125I]N6-(4-amino-3-iodobenzyl)adenosine-5'-N-methyluronamide from human adenosine A3 receptor expressed in CHO cell membranes). Details: not given.
T3 sequence (P0DMS8 whole entry): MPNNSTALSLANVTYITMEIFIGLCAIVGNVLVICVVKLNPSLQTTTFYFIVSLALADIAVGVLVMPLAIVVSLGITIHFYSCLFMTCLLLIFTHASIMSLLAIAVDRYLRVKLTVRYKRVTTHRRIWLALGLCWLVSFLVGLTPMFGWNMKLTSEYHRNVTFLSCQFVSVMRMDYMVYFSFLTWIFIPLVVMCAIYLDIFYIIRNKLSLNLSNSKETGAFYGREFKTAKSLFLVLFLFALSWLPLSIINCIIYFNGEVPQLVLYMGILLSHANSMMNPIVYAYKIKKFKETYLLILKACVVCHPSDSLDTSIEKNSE

Row | Structure (SMILES) | Ki
14 | CNC(=O)[C@@]12C[C@@H]1[C@@H](n1cnc3c(NC(C)C)nc(C#Cc4ccc(Cl)s4)nc31)[C@H](O)[C@@H]2O | 2.9 nM
15 | CNC(=O)[C@@]12C[C@@H]1[C@@H](n1cnc3c(NC4CC4)cc(C#Cc4ccc(Cl)s4)nc31)[C@H](O)[C@@H]2O | 10 nM
16 | CCCNc1nc(C#Cc2ccc(Cl)s2)nc2c1ncn2[C@H]1[C@H](O)[C@H](O)[C@]2(C(=O)NC)C[C@H]12 | 1.1 nM
17 | CNC(=O)[C@@]12C[C@@H]1[C@@H](n1cnc3c(NC)cc(C#Cc4ccc(Cl)s4)nc31)[C@H](O)[C@@H]2O | 3 nM

The molecules below were run against T4, Adenosine receptor A3 (Mus musculus, UniProt Q61618) (assay: Binding affinity to mouse adenosine A3 receptor expressed in HEK293 cell membranes). Details: not given.
T4 sequence (Q61618 whole entry): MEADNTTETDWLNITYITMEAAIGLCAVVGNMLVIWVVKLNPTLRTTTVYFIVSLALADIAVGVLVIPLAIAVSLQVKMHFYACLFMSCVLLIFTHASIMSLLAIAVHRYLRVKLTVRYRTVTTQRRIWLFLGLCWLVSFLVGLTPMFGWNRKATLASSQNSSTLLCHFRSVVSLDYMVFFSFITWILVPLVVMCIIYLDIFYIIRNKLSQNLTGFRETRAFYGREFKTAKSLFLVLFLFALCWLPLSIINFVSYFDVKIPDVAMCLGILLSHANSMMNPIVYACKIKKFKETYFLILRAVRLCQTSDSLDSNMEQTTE
Procedure, shortened: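 Radioligand binding used membranes of HEK293 cells expressing the mouse or the canine A3 receptor.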

Row | Structure (SMILES) | Ki
18 | CCCNc1nc(C#Cc2ccc(Cl)s2)nc2c1ncn2[C@H]1[C@H](O)[C@H](O)[C@]2(C(=O)NC)C[C@H]12 | 6.8 nM
19 | CNC(=O)[C@@]12C[C@@H]1[C@@H](n1cnc3c(NC)cc(C#Cc4ccc(Cl)s4)nc31)[C@H](O)[C@@H]2O | 31 nM

These molecules were tested against 5-hydroxytryptamine receptor 2B (Homo sapiens, UniProt P41595) (assay: Binding affinity to 5HT2B receptor (unknown origin)). Details: not given.
Sequence of 5-hydroxytryptamine receptor 2B (P41595 whole entry): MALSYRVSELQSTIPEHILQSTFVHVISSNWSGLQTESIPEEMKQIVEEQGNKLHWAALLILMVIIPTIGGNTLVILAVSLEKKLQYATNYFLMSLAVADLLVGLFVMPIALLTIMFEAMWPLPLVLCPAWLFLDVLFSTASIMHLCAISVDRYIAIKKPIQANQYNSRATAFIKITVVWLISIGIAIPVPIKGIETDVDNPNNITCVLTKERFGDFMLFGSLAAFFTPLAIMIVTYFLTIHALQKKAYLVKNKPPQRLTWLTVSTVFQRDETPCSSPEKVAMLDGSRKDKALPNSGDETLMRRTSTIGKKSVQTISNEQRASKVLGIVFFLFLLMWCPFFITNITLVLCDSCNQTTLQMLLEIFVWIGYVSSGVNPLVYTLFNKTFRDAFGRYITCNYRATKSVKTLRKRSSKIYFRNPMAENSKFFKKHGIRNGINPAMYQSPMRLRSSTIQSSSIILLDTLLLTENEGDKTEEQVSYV

Row | Structure (SMILES) | Ki
20 | CCCNc1nc(C#Cc2ccc(Cl)s2)nc2c1ncn2[C@H]1[C@H](O)[C@H](O)[C@]2(C(=O)NC)C[C@H]12 | Not Active

The molecules below were run against T5, Adenosine receptor A1 (Homo sapiens) (UniProt P30542) (assay: Displacement of [3H]N6-R-phenylisopropyladenosine from human adenosine A1 receptor expressed in CHO cell membranes at 10 uM). Details: not given.
T5 sequence (whole entry): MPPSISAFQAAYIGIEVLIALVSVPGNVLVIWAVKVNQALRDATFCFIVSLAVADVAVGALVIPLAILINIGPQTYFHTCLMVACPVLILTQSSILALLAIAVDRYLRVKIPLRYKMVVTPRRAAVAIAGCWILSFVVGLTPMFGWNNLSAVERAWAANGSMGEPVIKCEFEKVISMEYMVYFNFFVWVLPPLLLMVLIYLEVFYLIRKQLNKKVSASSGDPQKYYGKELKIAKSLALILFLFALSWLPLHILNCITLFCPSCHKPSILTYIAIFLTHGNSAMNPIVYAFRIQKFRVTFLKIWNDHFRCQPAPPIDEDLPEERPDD
Procedure, shortened: as §1

Row | Structure (SMILES) | inhibition
21 | CNC(=O)[C@@]12C[C@@H]1[C@@H](n1cnc3c(NC(C)C)nc(C#Cc4ccc(Cl)s4)nc31)[C@H](O)[C@@H]2O | 26%
22 | CNC(=O)[C@@]12C[C@@H]1[C@@H](n1cnc3c(NC4CC4)cc(C#Cc4ccc(Cl)s4)nc31)[C@H](O)[C@@H]2O | 26%
23 | CCCNc1nc(C#Cc2ccc(Cl)s2)nc2c1ncn2[C@H]1[C@H](O)[C@H](O)[C@]2(C(=O)NC)C[C@H]12 | 22%
24 | CNC(=O)[C@@]12C[C@@H]1[C@@H](n1cnc3c(NC)cc(C#Cc4ccc(Cl)s4)nc31)[C@H](O)[C@@H]2O | 15%

The molecules below were run on Mus musculus (assay: Analgesic activity in mouse chronic constriction injury model of neuropathic pain assessed as time of peak protection at 0.3 to 30 umol/kg administered through oral gavage at point of peak pain on day 7). Details: not given.
Format: functional
Procedure, shortened: as §2

Row | Structure (SMILES) | Time
25 | CNC(=O)[C@@]12C[C@@H]1[C@@H](n1cnc3c(NC(C)C)nc(C#Cc4ccc(Cl)s4)nc31)[C@H](O)[C@@H]2O | 1 h
26 | CCCNc1nc(C#Cc2ccc(Cl)s2)nc2c1ncn2[C@H]1[C@H](O)[C@H](O)[C@]2(C(=O)NC)C[C@H]12 | 1 h
27 | CNC(=O)[C@@]12C[C@@H]1[C@@H](n1cnc3c(NC)cc(C#Cc4ccc(Cl)s4)nc31)[C@H](O)[C@@H]2O | 1 h

Each molecule was assayed on Mus musculus (assay: Effect on contralateral side hind paw in mouse chronic constriction injury model of neuropathic pain at 0.3 to 30 umol/kg administered through oral gavage at point of peak pain on day 7). Details: in vivo.
Format: ADME, organism-based
Procedure, shortened: as §2

Row | Structure (SMILES) | Activity
28 | CNC(=O)[C@@]12C[C@@H]1[C@@H](n1cnc3c(NC(C)C)nc(C#Cc4ccc(Cl)s4)nc31)[C@H](O)[C@@H]2O | Non-toxic
29 | CCCNc1nc(C#Cc2ccc(Cl)s2)nc2c1ncn2[C@H]1[C@H](O)[C@H](O)[C@]2(C(=O)NC)C[C@H]12 | Non-toxic
30 | CNC(=O)[C@@]12C[C@@H]1[C@@H](n1cnc3c(NC)cc(C#Cc4ccc(Cl)s4)nc31)[C@H](O)[C@@H]2O | Non-toxic
